High-throughput results (PubChem BioAssay)
An excerpt weighted towards active compounds, which were near 1.7% of everything screened.
STEP inh = STEP (human) phosphatase inhibition; AID 588621; actives 0.25% (n = 360,000); recombinant STEP, OMFP fluorogenic substrate, fluorescence; inhibition, % at 20 µM;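 active = inhibition at 20 µM, scaled per plate between control wells, above about 37%, limit read from the data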;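 note: 0% = DMSO with enzyme and substrate and 100% = substrate only without enzyme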
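Assay system: isolated STEP enzyme / Timing: 20 min at room temperature, dark / Doses: 20 µM, 1% DMSO / Technique: fluorescence intensity, excitation 480 nm, emission 540 nm / Reagent: fluorogenic phosphatase substrate OMFP at 25 µM final / Measure: percent inhibition scaled to no-enzyme and uninhibited-enzyme controls, plate-pattern corrected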
Scp1 inh = Scp-1 (human) phosphatase inhibition; Q9GZU7; Recombinant Scp1, phosphopeptide, malachite green phosphate absorbance; inhibition, % at 20 µM; actives 0.88% (n = 340,000);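 active = inhibition above about 50% at 20 µM, limit read from the data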;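 note: plate controls were DMSO wells with enzyme for no effect and wells lacking enzyme for full effect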
Target sequence (Q9GZU7 76-261 limits assumed): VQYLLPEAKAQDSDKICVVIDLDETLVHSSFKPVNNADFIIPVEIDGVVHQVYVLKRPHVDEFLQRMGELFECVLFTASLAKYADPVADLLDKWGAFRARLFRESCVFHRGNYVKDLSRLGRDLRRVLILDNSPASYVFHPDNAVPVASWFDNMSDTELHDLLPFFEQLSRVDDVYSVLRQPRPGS
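Test system: SCP-1 catalytic domain; Buffer or medium: Acidic Tris acetate buffer with magnesium and detergent; Also added: Phosphorylated 17-residue peptide substrate; Compound: single 20 µM dose, 1% DMSO; Schedule: enzyme reaction 45 min at room temperature, colour 5 min, stabilisation 30 min; Signal: Phosphate-binding colour reagent, absorbance read at 630 nm.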
LMPTP block = LMPTP (human) inhibition. AID 651560. actives 0.22% (n = 360,000). P24666. inhibition, % at 20 µM. recombinant LMPTP-A, OMFP fluorogenic substrate, fluorescence intensity;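 active = compounds that cut the enzyme signal by at least half of the control window in the single-dose screen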;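 note: plate controls were DMSO wells with enzyme plus substrate for no effect and substrate without enzyme for full effect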
Target sequence (P24666 whole entry, looked up): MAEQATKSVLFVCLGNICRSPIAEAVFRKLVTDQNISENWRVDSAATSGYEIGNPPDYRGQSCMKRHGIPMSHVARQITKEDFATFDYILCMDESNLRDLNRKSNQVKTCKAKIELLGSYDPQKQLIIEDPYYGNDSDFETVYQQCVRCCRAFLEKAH
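Assay system: LMPTP-A, protein tyrosine phosphatase of low molecular weight / Medium: pH 6.0 Bis-Tris buffer with DTT and Triton X-100 / Schedule: 50 min enzyme reaction at room temperature, protected from light / Measured by: endpoint fluorescence intensity from OMFP dephosphorylation / Read-out basis: % inhibition relative to no-enzyme and uninhibited control wells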
DNMT1 block = blocks human DNA methyltransferase DNMT1; P26358; DNMT1 molecular beacon, Hinp1I cleavage, fluorescence; inhibition (reported as % activation of signal), % at 10 µM; actives 0.83% (n = 360,000); AID 588458; in the data active = inhibition above about 50%
SUMO1-SIM PPI = SUMO1-SIM interaction modulation. P63165. SUMO1 binding to a labelled peptide, TR-FRET, 1 h. inhibition, % at 20 µM. actives 0.33% (n = 360,000); in the data active = inhibition above about 37%
Target sequence (P63165 whole entry, looked up): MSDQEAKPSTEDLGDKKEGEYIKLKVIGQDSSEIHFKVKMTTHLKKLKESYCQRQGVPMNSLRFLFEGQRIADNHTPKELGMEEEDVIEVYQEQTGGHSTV
Scp-1 conf = confirmation of human Scp-1 phosphatase inhibitors | shares compounds with Scp1 inh | recombinant SCP-1 catalytic domain, phosphate release, malachite green absorbance | inhibition, % at 20 µM | actives 61% (n = 2,500) | AID 540281;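 note: plate controls were DMSO with enzyme for no effect and buffer wells lacking enzyme for full effect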
Scp-1 MG ctr = counter-screen for Scp-1 inhibitors: colorimetric interference; 2,500 tested, under 10 active; shares compounds with Scp1 inh; Colorimetric interference counterscreen, malachite green absorbance 630 nm; apparent inhibition (interference), % at 20 µM;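 note: compounds added after enzyme reaction finished so only phosphate colour detection is probed; plate controls were DMSO wells with completed Scp-1 reaction for no effect and substrate wells lacking enzyme for full effect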
Scp1 DSF = validation of human Scp-1 inhibitors by thermal shift binding | shares compounds with Scp1 inh | Recombinant SCP1, Sypro Orange thermal shift Tm | thermal shift relative to vanadate control, % at 40 µM | actives 25% (n = 1,500) | AID 540329;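 active = substances whose mean melting-temperature shift, as a percentage of the reference inhibitor's shift, reaches about 5.3%, limit read from the data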;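 note: 0% = Tm of DMSO wells and 100% = Tm with sodium orthovanadate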
Active calls of the source: *; nt = not tested or not shown.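 Rule for the calls, unless noted: active = inhibition of at least 30% at 20 µM; inactive = the rest.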

SMILES | STEP inh | Scp1 inh | LMPTP block | DNMT1 block | SUMO1-SIM PPI | Scp-1 conf | Scp-1 MG ctr | others
C[C@@H]1CN([C@H](C)CO)C(=O)Cc2cc(NS(=O)(=O)c3cn(C)cn3)ccc2O[C@H]1CN(C)S(=O)(=O)c1ccc(Cl)cc1 | -1 | 65* | 0 | 4 | 1 | 0 | -20
CC1Cc2cc(S(=O)(=O)N3CCC(C(=O)N4CCN(c5ccccc5F)CC4)CC3)ccc2N1C(=O)C1CC1 (stereo unspecified) | 0 | -20 | 3 | -3 | -7 | nt | nt
CC(C)(C)c1ccc(CS(=O)(=O)CC(O)CN2CCCC2=O)cc1 (stereo unspecified) | 2 | 1 | -2 | 1 | -2 | nt | nt
COc1ccc(S(=O)(=O)N2CCCOC2CNC(=O)C(=O)NCCCN2CCOCC2)cc1C (stereo unspecified) | 5 | -2 | -4 | 2 | 2 | nt | nt
COc1ccc(CNC(=O)C(OC(=O)c2ccco2)c2ccccc2F)cc1 (stereo unspecified) | 0 | 57* | -1 | -1 | 1 | -17 | -13
COc1ccc(NC(=O)CN2C(=O)C(c3ccccc3)=NC23CCCCCC3)cc1 | 0 | 59* | 1 | 3 | -2 | -26 | -23
COc1cc2nc(NC(=O)c3ccco3)sc(=O)c2cc1OC | 39 | 51* | 12 | 10 | 5 | 43* | -12 | Scp1 DSF=-16
COc1ccc(C(=O)Nc2ccc3c(c2)C(=O)c2ccccc2C3=O)cc1OC | 55* | 66* | 5 | 57* | 21 | 16 | -8
Cc1ccc(-n2c(C)cc(C(=O)OCC(=O)N3CCOCC3)c2C)cc1 | 0 | -12 | -2 | -6 | -6 | nt | nt
CCOc1cccc(C=NNc2ccc(S(=O)(=O)Nc3ccccc3C(=O)O)cc2[N+](=O)[O-])c1O | 3 | -7 | 1 | -8 | -1 | nt | nt
CCN1CCc2nc(NC(=O)CC(c3ccccc3)c3ccccc3)sc2C1 | 6 | -1 | 2 | 44 | -4 | nt | nt
Cc1[nH]n(-c2ccccc2)c(=O)c1C=Nc1ccc(S(=O)(=O)N=C(N)N)cc1 | -4 | -2 | -1 | -3 | -4 | nt | nt
Cn1ncc(Br)c1C(=O)N/N=C/c1cccc(OC2CSC2)c1 | -2 | -2 | -1 | -3 | -10 | nt | nt
CC(C)C(=O)Nc1ccc(C(=O)N/N=C/c2cc(Br)cc(Br)c2O)cc1 | 14 | 55* | -1 | 41 | 0 | 16 | -18
CC(=O)N=c1c(C#N)cc2c(=O)n3cccc(C)c3nc2n1CCCOC(C)C | 0 | -4 | 25 | 41 | 7 | nt | nt
O=c1[nH]c(/C=C\c2ccc(O)c(O)c2)nc(O)c1[N+](=O)[O-] | 5 | 23 | -1 | 14 | 3 | 45* | -2 | Scp1 DSF=6.2*
Cc1ccc(-n2[nH]c(C)c(/C=N/Nc3ccc([N+](=O)[O-])cc3[N+](=O)[O-])c2=O)cc1 | 19 | 61* | 10 | -26 | -11 | 80* | -14 | Scp1 DSF=11*
Cc1ccn2c(=O)nc(SCC(=O)NCc3ccccc3Cl)nc2c1 | 1 | 47 | 16 | 6 | 8 | 57* | -19 | Scp1 DSF=-2
CN(C)/C=C1\C(=O)ON=C1c1ccccc1 | -5 | -3 | -1 | 3 | -4 | nt | nt
CC1CCCC(NC(=O)C2CCN(S(=O)(=O)c3cccc4nonc34)CC2)C1C (stereo unspecified) | -1 | 69* | -1 | 4 | -2 | -8 | -17
Cc1ccc(NC(=O)CSc2nnc(COc3ccccc3F)n2N)cc1S(=O)(=O)N1CCOCC1 | -1 | 5 | -5 | -2 | -6 | nt | nt
COc1cc(CCC(=O)Nc2cc(S(=O)(=O)N3CCOCC3)ccc2OC(C)C)cc(OC)c1OC | -1 | nt | -1 | -1 | -3 | nt | nt
Cc1cccc(NC(=O)COC(=O)CC2CCCC2)c1C | -2 | -1 | -1 | 0 | -2 | nt | nt
Cc1ccc(-n2c(=O)c3c(c4cc(C)ccc4n3C)n(CC(=O)NCC3CCCO3)c2=O)cc1 (stereo unspecified) | 1 | nt | -2 | 0 | -16 | nt | nt
C[C@@H]1CC[C@H](Cc2ccc(-n3cccc3)cc2)N1C(=O)OC(C)(C)C | 2 | nt | 2 | 10 | 4 | nt | nt
